# According to PubChem BioAssay:
# Calls of active or inactive are those of the source.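 The calls were made as follows, unless noted: active = inhibition of the reporter signal at or above 50%; inactive = inhibition below 50%.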
# Tests used:
# [1] = inhibitors of TNFa-induced NFkB p65 translocation, primary screen, imaging, HUVEC, MLSMR starter and 10KST1 sets (AID 438;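 active = inhibition above 20% together with a positive visual image hit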;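 also: compound added about 3h40 before a 20 min TNFalpha stimulation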;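 as to inhibition: signal is the nuclear over cytoplasmic p65 intensity ratio per well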); conditions: HUVEC TNFa-induced p65 nuclear translocation; cell count: measured here: nuclei count (cytotoxicity indicator), at 2.08 µM; inhibition: at 2 µM, stronger effect = higher value, 0% TNFa-plus-vehicle, 100% no-TNFa wells
# [2] = reduction of polyQ htt aggregates in cells – imaging, exon1htt(103Q)mCFP cells, high-content imaging, primary screen (AID 483;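 active = visual image review flags a hit and inhibition of aggregation exceeds 20%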;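 also: compound exposure lasted 3 days before fixation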;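 as to nuclei count: percent of the per-plate median nuclei count of sample wells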); conditions: exon1htt(103Q)mCFP cell line, aggregate imaging, at 2 µM; inhibition of aggregation: stronger effect = higher value; nuclei count: measured here: cell count, toxicity
# [3] = endothelial E-selectin expression blockers – imaging, HUVEC, immunofluorescence, MLSMR starter and 10KST1 sets, primary screen (AID 487;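 active = visually confirmed hit in the image check and inhibition above 20%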;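 as to inhibition: signal is fraction of cell area covered by stained E-selectin grains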;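 as to nuclei count: 100% = median nuclei count of all wells on the same plate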); conditions: HUVEC TNFalpha-induced E-selectin immunofluorescence imaging, at 2 µM; inhibition: stronger effect = higher value; nuclei count: measured here: cell number, toxicity
# [4] = biological target: Voltage-gated potassium channel subunit beta-2 (Rattus norvegicus) (UniProt P62483); assay: inhibitors of rat Kvbeta2 reductase activity – biochemical, NADPH fluorescence, primary screen (AID 622;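 active = fluorescence slope higher than the sample average by over 3 SD, cut at about -0.22 in these data, passing the limit was not always enough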;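 also: slope of raw intensity against log time taken from 70 to 1610 s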); conditions: recombinant KvBeta, 4-cyanobenzaldehyde reduction, at 10 µM, stronger effect = higher value
# [5] = biological target: Voltage-gated potassium channel subunit beta-2 (Rattus norvegicus) (UniProt P62483); assay: enhancers of rat Kvbeta2 NADPH turnover – biochemical, NADPH fluorescence, primary screen (AID 623;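 active = NADPH fluorescence slope more negative than the mean of all samples by about 3 SD, 99.7% confidence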;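 also: fluorescence intensity change per second fitted from 20 to 320 s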); conditions: Recombinant KvBeta, NADPH fluorescence decrease slope, 10 min; at 10 µM; stronger effect = lower value
# [6] = biological target: Muscarinic acetylcholine receptor M4 (Homo sapiens) (UniProt P08173); assay: M4-linked GIRK flux change, two-sided – cell-based, HEK293 M4/GIRK, thallium flux, BTC-AM, M4 allosteric agonist project, primary screen (AID 625;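 active = fluorescence slope after compound addition differing from the mean of all tested samples at 99.7% confidence, mostly higher but some lower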;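 also: thallium influx through GIRK channels coupled to M4 in HEK293 cells with BTC-AM dye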); conditions: at 10 µM, actives lie on both sides
# In short: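 Material: M4/GIRK1/GIRK2 stable HEK293 cell line. Medium: pH 7.3 thallium assay buffer. Dosing: single compound concentration, 10 µM final. Schedule: 1 h dye loading, 2 min kinetic read. Measured by: kinetic fluorescence with BTC-AM dye. Read-out: post-addition slope, 15–24 s, of baseline-normalized fluorescence. Benchmarks: carbachol and DMSO controls.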
# [7] = blockers of RIG-like receptor reporter activation – cell-based, Sendai virus stimulus, luciferase, 10K MLSCN set, TLR/RLR signaling modifier project, primary screen (AID 602276;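 active = inhibition at or above 50% at 10 µM; inactive = inhibition below 50%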;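 also: firefly luciferase from ISG56 promoter only with Renilla not read in this screen; 0% = Sendai virus plus DMSO and 100% = medium plus DMSO without virus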); conditions: HEK293 RL24 IRF3 luciferase reporter, at 10 µM, stronger effect = higher value
# [8] = TLR3 IRF3 reporter activation blockers – cell-based, poly I:C stimulus, luciferase, 10K MLSCN set, primary screen (AID 602277); conditions: HEK293-TLR3 RL24 IRF3 luciferase reporter, at 10 µM, stronger effect = higher value
# Muscarinic acetylcholine receptor M4 (Homo sapiens), sequence (P08173 whole entry, looked up): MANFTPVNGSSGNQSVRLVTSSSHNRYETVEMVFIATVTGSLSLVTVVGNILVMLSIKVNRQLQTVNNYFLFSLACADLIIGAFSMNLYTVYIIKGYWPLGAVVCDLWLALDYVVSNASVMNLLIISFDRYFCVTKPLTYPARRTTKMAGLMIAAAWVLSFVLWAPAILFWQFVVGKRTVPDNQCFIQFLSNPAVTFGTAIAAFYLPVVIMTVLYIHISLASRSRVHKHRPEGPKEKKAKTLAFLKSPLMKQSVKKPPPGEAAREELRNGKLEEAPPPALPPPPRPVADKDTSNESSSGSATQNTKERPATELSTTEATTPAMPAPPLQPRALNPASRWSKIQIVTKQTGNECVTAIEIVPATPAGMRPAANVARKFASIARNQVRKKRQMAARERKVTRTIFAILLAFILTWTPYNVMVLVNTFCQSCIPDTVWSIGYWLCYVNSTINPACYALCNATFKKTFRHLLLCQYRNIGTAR
# Voltage-gated potassium channel subunit beta-2 (Rattus norvegicus), sequence (P62483 whole entry, looked up): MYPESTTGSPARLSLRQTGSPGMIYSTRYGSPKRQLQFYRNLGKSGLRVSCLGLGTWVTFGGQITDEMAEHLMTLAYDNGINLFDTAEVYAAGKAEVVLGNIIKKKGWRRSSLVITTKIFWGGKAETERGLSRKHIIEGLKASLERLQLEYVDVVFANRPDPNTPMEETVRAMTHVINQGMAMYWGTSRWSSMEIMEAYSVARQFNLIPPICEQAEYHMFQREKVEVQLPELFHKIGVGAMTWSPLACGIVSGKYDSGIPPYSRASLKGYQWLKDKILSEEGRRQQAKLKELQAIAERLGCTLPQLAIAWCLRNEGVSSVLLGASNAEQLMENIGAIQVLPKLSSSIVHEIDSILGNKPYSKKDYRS
compound,measurement,setting,value
CC(Oc1ccc(Br)cc1)C(=O)N1CCc2ccccc21 (stereo not drawn),cell count,[1],406
same,inhibition,[1],6.3% (inactive)
same,inhibition of aggregation,[2],22.4% (inactive)
same,nuclei count,[2],104%
same,inhibition,[3],-97.2% (inactive)
same,nuclei count,[3],119%
same,fluorescence slope,[4],-0.486 (inactive)
same,NADPH fluorescence slope,[5],5.9e-05 (inactive)
same,fluorescence slope,[6],0.00581 (inactive)
same,inhibition,[7],-4.76% (inactive)
same,inhibition,[8],-9.35% (inactive)
Cc1nn(-c2nc3ccccc3[nH]2)c(N)c1-c1ccccc1,cell count,[1],666
same,inhibition,[1],-7.5% (inactive)
same,inhibition of aggregation,[2],-12.6% (inactive)
same,nuclei count,[2],110%
same,inhibition,[3],-105% (inactive)
same,nuclei count,[3],110%
same,fluorescence slope,[4],-0.47 (inactive)
same,NADPH fluorescence slope,[5],-2.8e-06 (inactive)
same,fluorescence slope,[6],0.00573 (inactive)
same,inhibition,[7],-38.3% (inactive)
same,inhibition,[8],-134% (inactive)
CC(=O)N1c2c(cc(Br)cc2S(=O)(=O)N2CCN(c3ccccn3)CC2)CC1C (stereo not drawn),cell count,[1],365
same,inhibition,[1],-15.4% (inactive)
same,inhibition of aggregation,[2],21.2% (inactive)
same,nuclei count,[2],93.1%
same,inhibition,[3],-49.9% (inactive)
same,nuclei count,[3],128%
same,fluorescence slope,[4],-0.523 (inactive)
same,NADPH fluorescence slope,[5],-0.000101 (inactive)
same,fluorescence slope,[6],0.00651 (inactive)
same,inhibition,[7],15.6% (inactive)
same,inhibition,[8],6.87% (inactive)
COc1ccc(C(=O)N2CCOCC2)cc1Br,cell count,[1],406
same,inhibition,[1],-7.6% (inactive)
same,inhibition of aggregation,[2],5.4% (inactive)
same,nuclei count,[2],90.8%
same,inhibition,[3],-24.6% (inactive)
same,nuclei count,[3],108%
same,fluorescence slope,[4],-0.49 (inactive)
same,NADPH fluorescence slope,[5],3.2e-05 (inactive)
same,fluorescence slope,[6],0.0055 (inactive)
same,inhibition,[7],-0.192% (inactive)
same,inhibition,[8],-3.39% (inactive)
Cc1cccc(-n2c(Cc3cc(=O)[nH]c(=O)[nH]3)nnc2SCC(=O)NCc2ccco2)c1,cell count,[1],400
same,inhibition,[1],-4% (inactive)
same,inhibition of aggregation,[2],-21.7% (inactive)
same,nuclei count,[2],90%
same,inhibition,[3],-15.1% (inactive)
same,nuclei count,[3],101%
same,fluorescence slope,[4],-0.529 (inactive)
same,NADPH fluorescence slope,[5],-4.9e-05 (inactive)
same,fluorescence slope,[6],0.00455 (inactive)
same,inhibition,[7],12.7% (inactive)
same,inhibition,[8],7.93% (inactive)
CCn1c(C)nc2cc(C(=O)OC(C(F)(F)C(F)F)C(F)(F)C(F)F)ccc21,cell count,[1],358
same,inhibition,[1],6% (inactive)
same,inhibition of aggregation,[2],12.2% (inactive)
same,nuclei count,[2],91.2%
same,inhibition,[3],-20.9% (inactive)
same,nuclei count,[3],93.6%
same,fluorescence slope,[4],-0.557 (inactive)
same,NADPH fluorescence slope,[5],-2.6e-05 (inactive)
same,fluorescence slope,[6],0.00666 (inactive)
same,inhibition,[7],7.52% (inactive)
same,inhibition,[8],-180% (inactive)
Nc1nnc(-c2cc3ccccc3oc2=O)s1,cell count,[1],723
same,inhibition,[1],-6.8% (inactive)
same,inhibition of aggregation,[2],2.5% (inactive)
same,nuclei count,[2],94%
same,inhibition,[3],-72.3% (inactive)
same,nuclei count,[3],123%
same,fluorescence slope,[4],-0.0269 (inactive)
same,NADPH fluorescence slope,[5],-7.7e-06 (inactive)
same,fluorescence slope,[6],0.0038 (inactive)
same,inhibition,[7],-3.81% (inactive)
same,inhibition,[8],-27.9% (inactive)
Cc1c(NC(=O)C(C)OC(=O)COc2cccc3c2OC(C)(C)C3)c(=O)n(-c2ccccc2)n1C (stereo not drawn),cell count,[1],652
same,inhibition,[1],-11.6% (inactive)
same,inhibition of aggregation,[2],-3.5% (inactive)
same,nuclei count,[2],129%
same,inhibition,[3],-45.4% (inactive)
same,nuclei count,[3],122%
same,fluorescence slope,[4],-0.59 (inactive)
same,NADPH fluorescence slope,[5],-7.7e-05 (inactive)
same,fluorescence slope,[6],0.00305 (inactive)
same,inhibition,[7],4.56% (inactive)
same,inhibition,[8],14.8% (inactive)
